Published values collected from several papers.
Compare with care: the assays were run in different laboratories.
Target: Activated CDC42 kinase 1 (TNK2, Homo sapiens, UniProt Q07912)

Compound | observed | technique | concentration | remaining binding
CCN1CCN(Cc2ccc(C(=O)Nc3ccc(C)c(Oc4ccc5c(c4)CC(=O)N5)c3)cc2C(F)(F)F)CC1 | binding | competition with immobilised ligand | 1 µM | 100%
N[C@H]1CCN(c2nccc(-c3cnn4ncccc34)n2)C1 | binding | – | 1 µM | 77%
CCN(CC)Cc1cc(Nc2ccnc3cc(Cl)ccc23)ccc1O | cell-free assay | competition with immobilised ligand | 0.1 µM | 89%
Cc1cnc(Nc2ccc(C(=O)N3CCC(N4CCCC4)CC3)cc2)nc1-c1cc2ccccc2s1 | binding | competition with immobilised ligand | 1 µM | 10%
CN(C)c1nccc(-c2cnn3ncccc23)n1 | binding | – | 1 µM | 100%
COC(=O)Nc1nc2cc(C(=O)c3ccccc3)ccc2[nH]1 | cell-free assay | competition with immobilised ligand | 0.1 µM | 100%
C=CC(=O)N1CCC(C(=O)NCC(=O)N2CCN(c3nc(-c4cnc(N)nc4C(F)F)nc(N4CCOCC4)n3)CC2)CC1 | binding | competition with immobilised ligand | 1 µM | 100%
CN(C)c1nccc(-c2cnc3ncccn23)n1 | binding | – | 1 µM | 99%
COc1cccc(CNC(=O)c2nc3scc(COCc4ccc(C(=O)O)cc4)c3c(=O)[nH]2)c1 | cell-free assay | competition with immobilised ligand | 1 µM | 89.6%
O=C(NCC1CCOCC1)c1n[nH]cc1NC(=O)c1c(F)cccc1F | binding | competition with immobilised ligand | 1 µM | 98%
Cc1nc(Cc2cccc(C(F)(F)F)c2)sc1-c1ccc(C(N)=O)nc1 | cell-free assay | competition with immobilised ligand | 1 µM | 100%
CC1CCCN1c1nccc(-c2cnn3ncccc23)n1 (stereo not shown) | binding | – | 1 µM | 85%
CNC(=O)c1cc(Oc2ccc(NC(=O)Nc3ccc(Cl)c(C(F)(F)F)c3)cc2)ccn1 | cell-free assay | competition with immobilised ligand | 10 µM | 89%
C[C@H]1CCN(c2nccc(-c3cnn4ncccc34)n2)C1 | binding | – | 1 µM | 100%
CN1CC[C@H](c2c(O)cc(O)c3c(=O)cc(-c4ccccc4Cl)oc23)[C@H](O)C1 | cell-free assay | competition with immobilised ligand | 0.1 µM | 100%
COc1cnc(Nc2cccc(S(N)(=O)=O)c2)nc1N1CCN(c2ccccc2)CC1 | binding | competition with immobilised ligand | 1 µM | 97%

Compound | observed | technique | concentration | remaining binding
Cn1nc(C(F)(F)F)cc1-c1cnc(N2CCc3cc(S(=O)(=O)Nc4c(F)cc(Cl)cc4F)cc(N4CCCC4=O)c32)nc1 | cell-free assay | competition with immobilised ligand | 1 µM | 100%
Cc1nc(Nc2ncc(C(=O)Nc3c(C)cccc3Cl)s2)cc(N2CCN(CCO)CC2)n1 | cell-free assay | competition with immobilised ligand | 10 µM | 0%
CCS(=O)(=O)c1cc2cc(C[C@](O)(CC(C)(C)c3ccc(F)cc3C(N)=O)C(F)(F)F)[nH]c2cn1 | cell-free assay | competition with immobilised ligand | 1 µM | 100%
COc1cc2ncnc(Nc3ccc(F)c(Cl)c3)c2cc1OCCCN1CCOCC1 | cell-free assay | competition with immobilised ligand | 10 µM | 77%
CN([C@@H]1CCc2c(CC(=O)O)c3ccccc3n2C1)S(=O)(=O)c1ccc(F)cc1 | cell-free assay | competition with immobilised ligand | 1 µM | 100%
CS(=O)(=O)CCNCc1ccc(-c2ccc3ncnc(Nc4ccc(OCc5cccc(F)c5)c(Cl)c4)c3c2)o1 | cell-free assay | competition with immobilised ligand | 0.1 µM | 100%
O=C(NCCCN1CCOCC1)c1ccc(Nc2nccc(-c3cc4ccccc4s3)n2)cc1 | binding | competition with immobilised ligand | 1 µM | 63%
F[C@@H]1CCN(c2nccc(-c3cnn4ncccc34)n2)C1 | binding | – | 1 µM | 79%
c1cncc(-c2cccc(Nc3nccc(NC4CCCCC4)n3)c2)c1 | binding | competition with immobilised ligand | 10 µM | 43%
CNCc1ccccc1-c1csc([C@@H](C)Nc2nc(C)nc3cc(OC)c(OC)cc23)c1 | cell-free assay | competition with immobilised ligand | 1 µM | 100%
O=C(c1ccc(Nc2ncc(Cl)c(-c3cc4ccccc4s3)n2)cc1)N1CCC(N2CCCC2)CC1 | binding | competition with immobilised ligand | 1 µM | 54%
O=C(NS(=O)(=O)c1ccc(NCC2CCOCC2)c([N+](=O)[O-])c1)c1ccc(N2CCN(Cc3ccc(C(F)(F)F)cc3-c3ccc(Cl)cc3)CC2)cc1Oc1cnc2[nH]ccc2c1 | cell-free assay | competition with immobilised ligand | 1 µM | 100%
Nc1ncc2c(n1)-c1c([nH]c3ccc(C#CC4CC4)cc13)CCCC2 | binding | competition with immobilised ligand | 1 µM | 100%
Cc1c(C(=O)O)cc(-c2ccc(C3CCNCC3)cc2)c2ccc(-c3ccc(C(F)(F)F)cc3)cc12 | binding | competition with immobilised ligand | 1 µM | 100%
Cc1c(-c2ccccc2)oc2c(C(=O)OCCN3CCCCC3)cccc2c1=O | cell-free assay | competition with immobilised ligand | 0.1 µM | 100%
